According to paper PMC5522708 (Archives of biochemistry and biophysics, 2016):

Columns and labels:
renalase = assay: HPLC substrate analysis of reduced NR and NMN isomers with renalase; format: biochemical; settings: ~12.5 µM renalase, 10 min, HPLC of borohydride-reduced mixtures, pH 7.5
How it was run: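 Each mixture was split: one half received renalase, the other served as the no-enzyme and stability control. After 10 min, enzyme was removed by 10 kDa ultrafiltration. Filtrates ran on isocratic C18 HPLC (same buffer) with detection at 260/370 nm, corrected for dilution.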

human renalase = human renalase (Homo sapiens, UniProt Q5VYX0); format: biochemical, H. sapiens; settings: for inhibition of 6DHNAD oxidation (reductive half reaction): 173 µM 6DHNAD, anaerobic
HsRen (human renalase) = settings: cited from earlier work; for binding constants of the products: earlier work, no reference given
[1] = test system: E.coli malate dehydrogenase; settings: competitive; cited from earlier work
[2] = biological target: specific enzymes that have β-NADH as substrate; settings: competitive; cited from earlier work
[3] = biological target: HsRen (renalase from H. sapiens) (Homo sapiens, UniProt Q5VYX0); assay: Reductive half-reaction of HsRen; format: biochemical; settings: anaerobic, 25 °C; for increase in kred/Kd on addition of ADP: ADP 4–5 mM
How it was run: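 Anaerobic stopped-flow was run at 25 °C in 20 mM HEPES, pH 7.5, with glucose/glucose oxidase O2 scavenging. HsRen was 6–11 µM post-mix, and flavin reduction was read at 458 nm. DHNR runs included 2 mM octyl-β-glucoside.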

Sequence of HsRen (renalase from H. sapiens) (Q5VYX0 18-342): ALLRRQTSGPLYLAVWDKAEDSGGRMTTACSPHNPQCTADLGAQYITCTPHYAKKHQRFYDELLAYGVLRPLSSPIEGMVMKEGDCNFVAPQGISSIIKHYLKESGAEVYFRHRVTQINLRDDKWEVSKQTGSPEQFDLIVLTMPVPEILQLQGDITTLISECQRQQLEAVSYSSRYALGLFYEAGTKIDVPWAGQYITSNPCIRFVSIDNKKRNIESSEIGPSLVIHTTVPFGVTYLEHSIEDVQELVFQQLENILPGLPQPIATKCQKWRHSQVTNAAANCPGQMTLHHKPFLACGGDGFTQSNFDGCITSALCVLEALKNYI
Sequence of human renalase (Q5VYX0 18-342): as above

With NC(=O)C1=CC=CN([C@@H]2O[C@H](COP(=O)(O)O)[C@@H](O)[C@H]2O)C1 [2DHNMN, 2-dihydronicotinamide mononucleotide] the “consumed by renalase (substrate)” value (renalase) was “consumed”.
In the case of NC(=O)C1=CC=CN([C@@H]2O[C@H](CO)[C@@H](O)[C@H]2O)C1 [2DHNR], the “consumed by renalase (substrate)” value (renalase) is reported as “consumed”.
In the case of NC(=O)C1=CN([C@@H]2O[C@H](COP(=O)(O)O)[C@@H](O)[C@H]2O)C=CC1 [4DHNMN, 4-dihydronicotinamide mononucleotide], the “difference in the Kd for 4DHNMN compared to 4DHNR” value (human renalase; HsRen) is reported as “six-fold” and the “inhibition of 6DHNAD oxidation (reductive half reaction)” value (from here on “inhibition … (reductive half reaction)”) (human renalase; HsRen) is reported as “inhibitory”.
With NC(=O)C1=CN([C@@H]2O[C@H](CO)[C@@H](O)[C@H]2O)C=CC1 [4DHNR, 4-dihydronicotinamide riboside] the “inhibition … (reductive half reaction)” value (human renalase; HsRen) was “inhibitory”.
For NC(=O)C1=CN([C@@H]2O[C@H](COP(=O)(O)OP(=O)(O)OC[C@H]3O[C@@H](n4cnc5c(N)ncnc54)[C@H](O)[C@@H]3O)[C@@H](O)[C@H]2O)CC=C1 [6DHNAD, 6-dihydronicotinamide adenine dinucleotide], the Kd (HsRen (human renalase); read-out: measured dissociation constant for the substrate) is listed as 0.173 mM, the Ki [1] is listed as 34 nM and the Ki values [2] is listed as “sub-micromolar range”.
In the case of NC(=O)C1=CN(C2OC(COP(=O)(O)O)C(O)C2O)CC=C1 (centres unmarked) [6DHNMN, 6-dihyronicotinamide mononucleotide], the “consumed by renalase (substrate)” value (renalase) is reported as “consumed” and the “effect of AMP counterpart ligand on kred/Kd” value ([3]; pH 7.5) is reported as “no measurable difference”.
For NC(=O)C1=CN([C@@H]2O[C@H](CO)[C@@H](O)[C@H]2O)CC=C1 [6DHNR, 6-dihydornicotinamide riboside], the “consumed by renalase (substrate)” value (renalase) was “consumed”, the “increase in kred/Kd on addition of ADP” value ([3]; pH 7.5) was 7 fold and the “increase in kred/Kd on addition of ADP” value ([3]; pH 7.5, listed as 6-dihydronicotinamide riboside) was “seven”.
With Nc1ncnc2c1ncn2[C@@H]1O[C@H](COP(=O)(O)OP(=O)(O)O)[C@@H](O)[C@H]1O [ADP, adenosine diphosphate] the Kd (human renalase) was 15 mM.
For Nc1ncnc2c1ncn2[C@@H]1O[C@H](COP(=O)(O)O)[C@@H](O)[C@H]1O [AMP, adenosine monophosphate], the “inhibition … (reductive half reaction)” value (human renalase; HsRen) was “did not show measureable inhibition”.
With NC(=O)c1ccc[n+]([C@@H]2O[C@H](COP(=O)([O-])O)[C@@H](O)[C@H]2O)c1 [NMN^+, nicotinamide mononucleotide] the “inhibition … (reductive half reaction)” value (human renalase; HsRen) was “did not yield any substrate inhibition”.
For NC(=O)c1ccc[n+]([C@@H]2O[C@H](CO)[C@@H](O)[C@H]2O)c1 [NR^+, nicotinamide riboside], the IC50 (human renalase) was greater than 7.3 mM and the “inhibition … (reductive half reaction)” value (human renalase; HsRen) was “did not yield any substrate inhibition”.
With CNC(=O)c1cccnc1 [methyl nicotinamide] the “inhibition … (reductive half reaction)” value (human renalase; HsRen) was “did not show measureable inhibition”.
In the case of NC(=O)c1cccnc1 [nicotinamide], the IC50 (human renalase) is reported as greater than 68 mM and the “inhibition … (reductive half reaction)” value (human renalase; HsRen) is reported as “did not show measureable inhibition”.
In the case of NC(=O)c1ccc[n+]([C@@H]2O[C@H](COP(=O)([O-])OP(=O)(O)OC[C@H]3O[C@@H](n4cnc5c(N)ncnc54)[C@H](OP(=O)(O)O)[C@@H]3O)[C@@H](O)[C@H]2O)c1 [β-NADP^+, oxidized nicotinamide adenine dinucleotide phosphate], the “binding constants of the products” value (HsRen (human renalase)) is given as “low millimolar”.
In the case of NC(=O)c1ccc[n+]([C@@H]2O[C@H](COP(=O)([O-])OP(=O)(O)OC[C@H]3O[C@@H](n4cnc5c(N)ncnc54)[C@H](O)[C@@H]3O)[C@@H](O)[C@H]2O)c1 [β-NAD^+, oxidized nicotinamide adenine dinucleotide], the “binding constants of the products” value (HsRen (human renalase)) is listed as “low millimolar”.
